Experimental data taken from article PMC5084670 (Cancer Science, 2016).

Assay: Phase I dose-escalation study: safety, adverse events
Assay type: in vivo, human
Summary of the method: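 Oral test compound was given once daily in 28-day cycles after a 7-day single-dose run-in, in Japanese and Hong Kong/Taiwan groups escalated separately. Toxicity was graded by CTCAE v3.0 using laboratory tests, physical examination, vital signs, weight and periodic ECG. DLTs were grade 3–4 events over the run-in plus cycle 1. MTD was set by an adaptive Bayesian logistic regression model with overdose control.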

[1] = group 1, 600 mg q.d. (n = 9), Grade 3
[2] = group 1, 600 mg q.d. (n = 9), Grade 4
[3] = group 1, All patients (n = 21), All grades
[4] = group 1, All patients (n = 21), Grade 3
[5] = group 1, All patients (n = 21), Grade 4
[6] = group 2, 400 mg q.d. (n = 12), All grades

Cc1c(C(=O)Nc2ccc(N3C[C@@H](C)O[C@@H](C)C3)nc2)cccc1-c1ccc(OC(F)(F)F)cc1 [Sonidegib]
Lymphopenia (drug-related adverse event) [1]: 1 (11) n (%)
Muscle spasms (drug-related adverse event) [1]: 0 (0) n (%)
Muscle weakness (drug-related adverse event) [1]: 1 (11) n (%)
Myalgia (drug-related adverse event) [1]: 0 (0) n (%)
Myoglobin blood increased (drug-related adverse event) [1]: 1 (11) n (%)
Nausea (drug-related adverse event) [1]: 0 (0) n (%)
Rhabdomyolysis (drug-related adverse event) [1]: 1 (11) n (%)
Alopecia (drug-related adverse event) [2]: 0 (0) n (%)
Blood creatine kinase increased (drug-related adverse event) [2]: 2 (22) n (%)
Decreased level of consciousness (drug-related adverse event) [2]: 1 (11) n (%)
Dysgeusia (drug-related adverse event) [2]: 0 (0) n (%)
Fatigue (drug-related adverse event) [2]: 0 (0) n (%)
Hepatic function abnormal (drug-related adverse event) [2]: 1 (11) n (%)
Hyperglycemia (drug-related adverse event) [2]: 0 (0) n (%)
Lymphopenia (drug-related adverse event) [2]: 0 (0) n (%)
Muscle spasms (drug-related adverse event) [2]: 0 (0) n (%)
Muscle weakness (drug-related adverse event) [2]: 0 (0) n (%)
Myalgia (drug-related adverse event) [2]: 0 (0) n (%)
Myoglobin blood increased (drug-related adverse event) [2]: 0 (0) n (%)
Nausea (drug-related adverse event) [2]: 0 (0) n (%)
Rhabdomyolysis (drug-related adverse event) [2]: 0 (0) n (%)
Alopecia (drug-related adverse event) [3]: 4 (19) n (%)
Blood creatine kinase increased (drug-related adverse event) [3]: 7 (33) n (%)
Decreased level of consciousness (drug-related adverse event) [3]: 1 (5) n (%)
Dysgeusia (drug-related adverse event) [3]: 3 (14) n (%)
Fatigue (drug-related adverse event) [3]: 4 (19) n (%)
Hepatic function abnormal (drug-related adverse event) [3]: 5 (24) n (%)
Hyperglycemia (drug-related adverse event) [3]: 1 (5) n (%)
Lymphopenia (drug-related adverse event) [3]: 1 (5) n (%)
Muscle spasms (drug-related adverse event) [3]: 2 (10) n (%)
Muscle weakness (drug-related adverse event) [3]: 1 (5) n (%)
Myoglobin blood increased (drug-related adverse event) [3]: 1 (5) n (%)
Nausea (drug-related adverse event) [3]: 3 (14) n (%)
Rhabdomyolysis (drug-related adverse event) [3]: 2 (10) n (%)
Alopecia (drug-related adverse event) [4]: 0 (0) n (%)
Blood creatine kinase increased (drug-related adverse event) [4]: 3 (14) n (%)
Decreased level of consciousness (drug-related adverse event) [4]: 0 (0) n (%)
Dysgeusia (drug-related adverse event) [4]: 0 (0) n (%)
Fatigue (drug-related adverse event) [4]: 0 (0) n (%)
Hepatic function abnormal (drug-related adverse event) [4]: 2 (10) n (%)
Hyperglycemia (drug-related adverse event) [4]: 1 (5) n (%)
Lymphopenia (drug-related adverse event) [4]: 1 (5) n (%)
Muscle spasms (drug-related adverse event) [4]: 0 (0) n (%)
Muscle weakness (drug-related adverse event) [4]: 1 (5) n (%)
Myalgia (drug-related adverse event) [4]: 0 (0) n (%)
Myoglobin blood increased (drug-related adverse event) [4]: 1 (5) n (%)
Nausea (drug-related adverse event) [4]: 0 (0) n (%)
Rhabdomyolysis (drug-related adverse event) [4]: 1 (5) n (%)
Alopecia (drug-related adverse event) [5]: 0 (0) n (%)
Blood creatine kinase increased (drug-related adverse event) [5]: 2 (10) n (%)
Decreased level of consciousness (drug-related adverse event) [5]: 1 (5) n (%)
Dysgeusia (drug-related adverse event) [5]: 0 (0) n (%)
Fatigue (drug-related adverse event) [5]: 0 (0) n (%)
Hepatic function abnormal (drug-related adverse event) [5]: 1 (5) n (%)
Hyperglycemia (drug-related adverse event) [5]: 0 (0) n (%)
Lymphopenia (drug-related adverse event) [5]: 0 (0) n (%)
Muscle spasms (drug-related adverse event) [5]: 0 (0) n (%)
Muscle weakness (drug-related adverse event) [5]: 0 (0) n (%)
Myalgia (drug-related adverse event) [5]: 0 (0) n (%)
Myoglobin blood increased (drug-related adverse event) [5]: 0 (0) n (%)
Nausea (drug-related adverse event) [5]: 0 (0) n (%)
Rhabdomyolysis (drug-related adverse event) [5]: 1 (5) n (%)
Drug-related AE: abnormal hepatic function (group 1, all doses): 24%
Drug-related AE: fatigue (group 1, all doses): 19%
Drug-related AE: increase in CK levels (group 1, all doses): 33%
Drug-related AE: myalgia (group 1, all doses): 29%
Patients with at least one AE suspected to be related to sonidegib (group 1, n = 18): 86%
Recommended dose (RD) (group 2 (Chinese/Taiwanese)): 400 mg q.d.
Grade 3 /4 Creatine kinase elevation during all study period (group 2 (Chinese/Taiwanese), 400 mg qd, N = 12): 2 (17) n (%)
Grade 3 /4 Creatine kinase elevation during all study period (group 2 (Chinese/Taiwanese), 600 mg qd, N = 8): 1 (13) n (%)
Grade 3 /4 Creatine kinase elevation during all study period (group 2 (Chinese/Taiwanese), 800 mg qd, N = 4): 2 (50) n (%)
Grade 3 /4 Creatine kinase elevation during all study period (group 2 (Chinese/Taiwanese), All patients, N = 24): 5 (21) n (%)
Blood creatine kinase increased (drug-related adverse event) [6]: 6 (50) n (%)
Decreased appetite (drug-related adverse event) [6]: 0 (0) n (%)
Diarrhea (drug-related adverse event) [6]: 0 (0) n (%)
Dizziness (drug-related adverse event) [6]: 0 (0) n (%)
